Active and inactive are the calls of the source. The calls are words filed in the database; no cut-off is given here.
How the values were obtained:
DU-145 = assay: Anticancer activity against human DU145 cells after 48 hrs by SRB assay; assay type: functional; settings: DU-145, 48 h
UACC-62 = assay: Anticancer activity against human UACC62 cells after 48 hrs by SRB assay; assay type: functional; settings: UACC-62, 48 h
HL-60(TB) = assay: Anticancer activity against human HL-60(TB) cells after 48 hrs by SRB assay; assay type: functional; settings: HL-60, 48 h
KM12 = assay: Anticancer activity against human KM12 cells after 48 hrs by SRB assay; assay type: functional; settings: KM12, 48 h
OVCAR-3 = assay: Anticancer activity against human OVCAR-3 cells after 48 hrs by SRB assay; assay type: functional; settings: OVCAR-3, 48 h
LOX IMVI = assay: Anticancer activity against human LOXIMVI cells after 48 hrs by SRB assay; assay type: functional
OVCAR-4 = assay: Anticancer activity against human OVCAR4 cells after 48 hrs by SRB assay; assay type: functional; settings: OVCAR-4, 48 h
HCT-15 = assay: Anticancer activity against human HCT15 cells after 48 hrs by SRB assay; assay type: functional; settings: HCT-15, 48 h
MCF7 = assay: Anticancer activity against human MCF7 cells after 48 hrs by SRB assay; assay type: functional; settings: MCF7, 48 h
How it was run: (§1)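 Grown in RPMI 1640 with 10% FBS and 2 mM L-glutamine at 37 °C, 5% CO2. Seeded at densities set by doubling time, then preincubated 24 h. Continuous 48 h drug exposure at four concentrations (0.1, 1, 10, 100), triplicate wells. Fixed with cold TCA (final 10%) at 4 °C, 60 min. Stained with 0.4% SRB in 1% acetic acid, eluted with 10 mM Tris base, read at 540/690 nm. Percent growth versus control wells.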

NCI-H522 = assay: Anticancer activity against human NCI-H522 cells after 48 hrs by SRB assay; assay type: functional; settings: NCI-H522, 48 h
A-375 [1] = assay: Induction of apoptosis in human A375 cells assessed as increase in PPAR protein level at 4 uM after 24 hrs by Western blotting; assay type: functional, cell-based
How it was run: (§2)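 A375 cells were treated for 24 h and lysed in ice-cold RIPA buffer (1% NP-40, 0.5% deoxycholate, 0.1% SDS, protease inhibitors). Protein was quantified by Bradford assay, and 30 µg/lane was run on 12% SDS-PAGE and transferred to PVDF. Membranes were blocked 2 h at RT in TBST with 5% blocker, incubated with primary antibody overnight at 4 °C, then with HRP secondary (1:2000, 1 h, RT). Detection was by chemiluminescence, with β-actin as loading control.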

SNB-75 = assay: Anticancer activity against human SNB75 cells after 48 hrs by SRB assay; assay type: functional; settings: SNB-75, 48 h
A-375 [2] = assay: Induction of apoptosis in human A375 cells assessed as reduction in CDK2 protein level at 4 uM after 24 hrs by Western blotting; assay type: functional, cell-based; how it was run: as §2
A549 = assay: Anticancer activity against human A549 cells after 48 hrs by SRB assay; assay type: functional; settings: A549, 48 h; how it was run: as §1
SN12C = assay: Anticancer activity against human SN12C cells after 48 hrs by SRB assay; assay type: functional
SK-MEL-28 = assay: Anticancer activity against human SK-MEL-28 cells after 48 hrs by SRB assay; assay type: functional; settings: SK-MEL-28, 48 h
SNB-19 = assay: Anticancer activity against human SNB19 cells after 48 hrs by SRB assay; assay type: functional; settings: SNB-19, 48 h
PC-3 = assay: Anticancer activity against human PC3 cells after 48 hrs by SRB assay; assay type: functional; settings: PC-3, 48 h; how it was run: as §1
HCT-116 = assay: Anticancer activity against human HCT116 cells after 48 hrs by SRB assay; assay type: functional; settings: HCT-116, 48 h
CCRF-CEM = assay: Anticancer activity against human CCRF-CEM cells after 48 hrs by SRB assay; assay type: functional
NCI-H226 = assay: Anticancer activity against human NCI-H226 cells after 48 hrs by SRB assay; assay type: functional; settings: NCI-H226, 48 h

## COc1ccc(C2=NOC(c3cc(OC)c(OC)c(OC)c3)C2)cc1OCCCCOc1cc2c(cc1OC)C(=O)N1CCC[C@H]1C=N2 (stereo partly specified)
DU-145
  GI50: 0.58 µM
UACC-62
  GI50: 0.16 µM
HL-60(TB)
  GI50: 0.18 µM
KM12
  GI50: 0.22 µM
OVCAR-3
  GI50: 0.27 µM
LOX IMVI
  GI50: 0.22 µM
OVCAR-4
  GI50: 0.4 µM
HCT-15
  GI50: 0.18 µM
MCF7
  GI50: 0.2 µM
NCI-H522
  GI50: 0.12 µM
A-375 [1]
  Activity: Active
SNB-75
  GI50: 0.32 µM
A-375 [2]
  Activity: Active
A549
  GI50: 0.26 µM
SN12C
  GI50: 0.3 µM
SK-MEL-28
  GI50: 0.2 µM
SNB-19
  GI50: 0.34 µM
PC-3
  GI50: 2.48 µM
HCT-116
  GI50: 0.18 µM
CCRF-CEM
  GI50: 0.16 µM
NCI-H226
  GI50: 0.17 µM
